Assays:
[1] = target: T1, Polyunsaturated fatty acid 5-lipoxygenase (Rattus norvegicus) (UniProt P12527); assay: Inhibition of 5-lipoxygenase in Wistar rat peritoneal leukocytes at 50 ug/mL; type: cell-based
T1 sequence (whole entry): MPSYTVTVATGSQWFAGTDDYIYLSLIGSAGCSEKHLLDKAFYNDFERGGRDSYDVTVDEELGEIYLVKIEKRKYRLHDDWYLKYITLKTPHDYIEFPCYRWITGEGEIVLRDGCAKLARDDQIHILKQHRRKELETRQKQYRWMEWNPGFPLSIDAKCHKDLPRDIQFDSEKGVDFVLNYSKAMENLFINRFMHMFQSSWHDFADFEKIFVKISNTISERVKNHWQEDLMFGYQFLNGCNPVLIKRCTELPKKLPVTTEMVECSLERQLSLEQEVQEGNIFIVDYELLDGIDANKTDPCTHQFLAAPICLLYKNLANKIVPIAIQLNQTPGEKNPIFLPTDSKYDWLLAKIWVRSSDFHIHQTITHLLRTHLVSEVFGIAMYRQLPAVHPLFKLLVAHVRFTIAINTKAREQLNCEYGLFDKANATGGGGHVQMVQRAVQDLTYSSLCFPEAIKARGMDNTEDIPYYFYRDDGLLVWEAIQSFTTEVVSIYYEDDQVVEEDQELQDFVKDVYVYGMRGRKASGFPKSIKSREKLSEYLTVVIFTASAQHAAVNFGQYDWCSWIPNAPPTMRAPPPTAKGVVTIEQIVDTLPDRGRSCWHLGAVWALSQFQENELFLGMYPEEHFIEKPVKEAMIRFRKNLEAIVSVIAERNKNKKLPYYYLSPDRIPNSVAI
Method in brief: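 Leukocytes (~85% PMNs) were elicited in male Wistar rats (200-300 g) with ip 6% oyster glycogen and harvested 16-20 h later. Cells at 2.5 × 10^6/mL in complete HBSS were tested in triplicate, preincubated with the sample (in DMSO, or CHCl3 evaporated) for 10 min at 37 °C, then given A23187 for 10 min. Supernatant LTB4 was measured by RIA (3H-LTB4 tracer, rabbit antiserum, 18 h, 4 °C).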

[2] = species on record: Rattus norvegicus; assay: Inhibition of cyclooxygenase in Wistar rat peritoneal leukocytes at 50 ug/mL; type: cell-based
Method in brief: (§1)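 Peritoneal leukocytes (~85% PMNs) came from male Wistar rats (200-300 g) 16-20 h after ip 6% oyster glycogen and were used at 2.5 × 10^6 cells/mL in complete HBSS. The COX readout was supernatant TXB2 by radioimmunoassay (3H-TXB2 tracer, rabbit antiserum, 4 °C, 18 h).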

[3] = Inhibition of cyclooxygenase in Wistar rat peritoneal leukocytes; type: cell-based; method in brief: as §1
[4] = target: T2, Polyunsaturated fatty acid 5-lipoxygenase (Rattus norvegicus, UniProt P12527); assay: Inhibition of 5-lipoxygenase in Wistar rat peritoneal leukocytes; type: cell-based
T2 sequence (P12527 whole entry): T1 sequence (whole entry)
Method in brief: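 Male Wistar rat peritoneal leukocytes (~85% PMNs) elicited by ip 6% oyster glycogen, harvested 16-20 h later, and resuspended at 2.5 × 10^6 cells/mL in HBSS with 1.26 mM Ca2+ and 0.9 mM Mg2+. Triplicates were preincubated 10 min at 37 °C with the test agent, then stimulated 10 min with calcium ionophore A23187. Supernatant LTB4 was measured by radioimmunoassay using a 3H-LTB4 tracer and rabbit antiserum (4 °C, 18 h).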

[5] = Cell viability of Wistar rat peritoneal leukocytes by trypan blue exclusion method; type: cell-based, Leukocyte; details: read-out: Activity

| Compound | inhibition [1] [%] | inhibition [2] [%] | IC50 [3] [µM] | IC50 [4] [µM] | viability [5] [%] |
| --- | --- | --- | --- | --- | --- |
| O=C(/C=C/c1ccc(O)c(O)c1)O[C@H]1[C@H](O)[C@@H](O)[C@H](OCCc2ccc(O)c(O)c2)O[C@@H]1CO | 0 | 0 | – | – | – |
| C/C1=C\CC(C)(C)/C=C/C(=O)/C(C)=C/CC1 | 0 | 0 | – | – | – |
| CC(/C=C/C=C(\C)C(=O)O)=C\C=C\C=C(C)\C=C\C=C(/C)C(=O)O[C@H]1O[C@H](CO[C@@H]2O[C@H](CO)[C@@H](O)[C@H](O)[C@H]2O)[C@@H](O)[C@H](O)[C@H]1O [CROCETIN MONOGENTIBIOSYL ESTER] | 0 | 85.1 | 28.2 | – | – |
| C=C1CC/C=C(\C)C(=O)C[C@@H]2[C@@H]1CC2(C)C [BUDDLEDIN C] | 16.4 | 9.5 | > 200 | > 200 | – |
| CCn1c(=O)ccc2cc(COc3cc(F)cc(C4(OC)CCOCC4)c3)ccc21 | 100 | 47.8 | – | – | – |
| C=C1CCC[C@H](C)C(=O)[C@H](OC(C)=O)[C@@H]2[C@@H]1CC2(C)C | 0 | 0 | – | – | – |
| C=C1CC/C=C(\C)C(=O)[C@H](OC(C)=O)[C@@H]2[C@@H]1CC2(C)C [BUDDLEDIN A] | 98 | 89.3 | 13.7 | 50.4 | – |
| C[C@H]1O[C@H](O[C@@H]2[C@@H](O)[C@H](OCCc3ccc(O)c(O)c3)O[C@H](CO[C@H]3O[C@@H](CO)[C@H](O)[C@@H](O)[C@@H]3O)[C@H]2OC(=O)/C=C/c2ccc(O)c(O)c2)[C@@H](O)[C@@H](O)[C@@H]1O | 0 | 0 | – | – | – |
| Cc1cc(-c2ccc(/N=N/c3c(S(=O)(=O)O)cc4cc(S(=O)(=O)O)cc(N)c4c3O)c(C)c2)ccc1/N=N/c1c(S(=O)(=O)O)cc2cc(S(=O)(=O)O)cc(N)c2c1O [TRYPAN BLUE] | – | – | – | – | 95 |
| C=C1CC/C=C(\C)C(=O)[C@H](O)[C@@H]2[C@@H]1CC2(C)C [BUDDLEDIN B] | 49.3 | 47.9 | > 200 | > 200 | – |
| C[C@@H]1O[C@@H](O[C@@H]2[C@@H](O)[C@H](OCCc3ccc(O)c(O)c3)O[C@H](CO)[C@H]2OC(=O)/C=C/c2ccc(O)c(O)c2)[C@H](O)[C@H](O)[C@H]1O | 0 | 0 | – | – | – |
| C[C@H]1O[C@H](O[C@@H]2[C@@H](O)[C@H](OCCc3ccc(O)c(O)c3)O[C@H](CO[C@H]3OCC(O)(CO)[C@@H]3O)[C@H]2OC(=O)/C=C/c2ccc(O)c(O)c2)[C@@H](O)[C@@H](O)[C@@H]1O (some centres undefined) | 0 | 0 | – | – | – |
| O=C(O)c1ccc(OCCn2ccnc2)cc1 | 0 | 89.6 | – | – | – |
| COc1ccc(-c2cc(=O)c3c(O)cc(O)cc3o2)cc1 [ACACETIN] | 77.6 | 69.5 | 77.5 | 123 | – |
| CCC(OC)(c1cccc(OCc2ccc3ccccc3c2)c1)c1nccs1 (centres undefined) | 100 | 0 | – | – | – |
| COc1ccc2c(c1)c(CC(=O)O)c(C)n2C(=O)c1ccc(Cl)cc1 | 0 | 100 | – | – | – |
| C[C@@H]1O[C@@H](O[C@@H]2[C@@H](O)[C@H](OCCc3ccc(O)c(O)c3)O[C@H](CO[C@@H]3OC[C@H](O)[C@H](O)[C@H]3O)[C@H]2OC(=O)/C=C/c2ccc(O)c(O)c2)[C@H](O)[C@H](O)[C@H]1O | 0 | 0 | – | – | – |
| COC(CO[C@@H]1O[C@H](CO)[C@@H](OC(=O)/C=C/c2ccc(O)c(O)c2)[C@H](O[C@@H]2O[C@@H](C)[C@H](O)[C@@H](O)[C@H]2O)[C@H]1O)c1ccc(O)c(O)c1 (some centres undefined) | 0 | 0 | – | – | – |
